Source: PubChem (Johns Hopkins Ion Channel Center)
hERG rescue – hERG (human) protection from proarrhythmic block; CHO-hERG, FluxOR thallium flux, dofetilide IC70 present; actives 0.51% (n = 310,000); Q12809; activation (rescue from dofetilide block), less the hit threshold, % at 10 µM;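 active = activation above the mean of controls blocked by dofetilide plus 5 SD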;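 also: thallium influx through hERG after potassium depolarization seen as dye fluorescence rise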
KCNK9 inh – blocks the human KCNK9 two-pore domain potassium channel; B-score at 10 µM; HEK293 KCNK9, FluxOR thallium flux fluorescence; stronger effect = lower value; actives 1.2% (n = 310,000); Q9NPC2;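 active = ratio B-score over 3 SD below the library mean, with starting fluorescence within 5 SD of its mean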;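 also: negative B-score means less thallium flux so channel inhibition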
Target sequence (Q9NPC2 whole entry, looked up, the tested form may be a part): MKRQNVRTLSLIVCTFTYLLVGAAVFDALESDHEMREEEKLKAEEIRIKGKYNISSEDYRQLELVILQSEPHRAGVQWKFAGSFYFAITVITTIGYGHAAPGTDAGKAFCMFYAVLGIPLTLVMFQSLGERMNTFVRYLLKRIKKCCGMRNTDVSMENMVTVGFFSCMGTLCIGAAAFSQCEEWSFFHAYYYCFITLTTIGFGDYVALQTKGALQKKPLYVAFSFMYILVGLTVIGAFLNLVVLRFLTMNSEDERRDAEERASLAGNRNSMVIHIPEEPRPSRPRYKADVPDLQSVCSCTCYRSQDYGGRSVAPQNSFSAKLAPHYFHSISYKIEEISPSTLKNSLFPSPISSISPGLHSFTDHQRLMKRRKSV
KCNQ1 pot – potentiates or activates the human KCNQ1 potassium channel. CHO-K1 KCNQ1, thallium flux FluxOR fluorescence; stronger effect = higher value. actives 0.35% (n = 310,000). B-score at 10 µM. P51787;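 active = fluorescence ratio B-score, a plate-corrected score, at least three library SD, with initial intensity B-score within 5 SD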
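assay system = KCNQ1-transfected CHO-K1 cells | medium = assay buffer with matched DMSO | probe or stimulus = depolarizing K+/Tl+ stimulus, K2SO4 and Tl2SO4 each 12.5 mM in 5x stock | dosing = single dose | incubation = dye 90 min, compound 20 min, room temperature | detection = kinetic FluxOR fluorescence, 10 s baseline plus 110 s post-stimulus | evaluation = ratio B score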
Kir21 inh – inhibitors of mouse Kir2.1 inward-rectifier potassium channel; P35561; HEK293-Kir2.1, FluxOR thallium flux fluorescence; stronger effect = lower value; B-score at 10 µM; actives 0.85% (n = 310,000);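 active = fluorescence ratio B-score at or below minus 3 SD of library scores, with starting-brightness B-score within 2 SD, cut at about -4.2 in these data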;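 also: channel flux triggered by added potassium and thallium sulfate stimulus; B-score of peak minus minimum fluorescence over baseline after thallium stimulus; more negative B-score means stronger Kir2.1 block with less thallium influx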
KCNQ1 block – inhibitors of human KCNQ1 potassium channel. AID 2642. actives 1.3% (n = 310,000). CHO-K1 KCNQ1, FluxOR thallium flux fluorescence; stronger effect = higher value. B-score at 10 µM;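 active = compounds whose thallium flux B-score, printed positive for inhibition, exceeds three library SD while starting fluorescence stays within three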;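 also: channel opened by potassium depolarization with thallium stimulus after 20 min compound exposure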
KCNK3 block – human KCNK3 channel inhibition, primary screen. O14649. CHO-KCNK3 thallium flux, FluxOR fluorescence; stronger effect = lower value. B-score at 10 µM. actives 0.84% (n = 340,000). AID 602410;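 active = B-score under library mean minus 4 SD, starting fluorescence ratio at most library mean plus 5 SD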;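 also: more negative B-score means stronger inhibition of thallium flux through KCNK3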
* hit, by the source's call; i = inactive; / = no result shown. In the library only some 3.8% were active in any assay of this set; here they are far more common.

SMILES	hERG rescue	KCNK9 inh	KCNQ1 pot	Kir21 inh	KCNQ1 block	KCNK3 block
O=C(NC1CCN(Cc2ccccc2)CC1)c1ccccc1Cl	-8.6	i	i	0.85	i	i
O=C(CN1C(=O)CSCC1=O)Nc1ccc2c(c1)OCO2	4.7*	i	i	-0.46	i	i
Cc1ccc(OC(=O)c2ccc(Br)o2)cc1	22.2*	i	i	2.89	i	i
COc1ccc(/C=C2\Sc3ccc(C(=O)NCCN4CCCCCC4)cc3N(C)C2=O)cc1	-19.4	i	i	-3.32	9*	i
COc1ccc(CN(C(=O)CCC(=O)Nc2cc(C)on2)C(C(=O)NC(C)(C)C)c2cccc(OC)c2OC)cc1 (stereo not drawn)	-8.5	i	i	1.02	i	i
CCn1cc(CCC(=O)NCc2cccc(OC)c2OC)c2ccccc21	6.4*	i	i	-6.61	i	i
O=C(Nc1ccccc1)Nc1ccc(Br)cc1F	-11.1	i	i	-0.79	i	i
Cc1cc(Br)ccc1NC(=O)CNC(=O)Cn1ncc(Cl)c(Cl)c1=O	4.7*	i	i	1.42	i	i
C[C@@H](NC(=O)/C(C#N)=C/c1ccc(O)c(O)c1)c1ccccc1	/	/	/	/	/	i
CC(C)CN(CC(C)C)C(=O)Cc1coc2ccc3ccccc3c12	-12.1	i	i	-5.85*	i	i
CCOC(=O)CSc1nc2c([nH]c3ccccc32)c(=O)n1C	6.7*	i	i	0.54	i	i
O=C(CSc1nnc2c(n1)[nH]c1ccccc12)Nc1nncs1	-2.9	i	i	0.02	i	i
COc1cccc(CC2(CO)CCCN(Cc3cn(C)c4ccccc34)C2)c1 (stereo not drawn)	-9.6	i	i	-4.26*	i	i
c1ccc2c(NCCc3c[nH]c4ccccc34)c3ccccc3nc2c1	-16.9	i	i	-11.9*	7*	i
Cc1nn(CC(=O)NCCc2cccs2)c(=O)c2cc3ccccc3n12	-4.4	i	i	-0.67	i	i
Cc1cc(Br)c(NC(=O)COC(=O)CC2CC3CCC2C3)c(Br)c1 (stereo not drawn)	/	/	/	/	/	i
Cc1ccc(N=Nc2ccc(O)c3ncccc23)cc1	19.8*	i	16*	-0.88	i	i
CC(C)C(c1nnnn1Cc1ccco1)N1CCN(c2cccc(Cl)c2)CC1 (stereo not drawn)	-4.5	-7.95*	i	0.02	i	i
Cc1cc(/C=N/n2cnnc2)c(C)n1-c1ccc(Cl)cc1	-8.7	i	i	-2.54	i	i
CCCCC1(CO)C(=O)N(c2ccccc2)N(c2ccccc2)C1=O	-5.2	i	i	0.82	i	i
O=C(NCCN1CCOCC1)c1ccc(/C=C2\Sc3ccccc3N(Cc3ccccc3F)C2=O)cc1	-18.6	i	i	-0.08	11*	i
Cc1ccc(C)c2c1cc(C)c1nnc(SCC(=O)c3cccs3)n12	-7.9	i	i	-7.54*	i	i
O=S(=O)([N-]c1nc2ccccc2nc1-[n+]1ccc(CCCc2ccccc2)cc1)c1cccs1	-10.8	-6.82*	i	-0.42	i	i
Cc1cc(/C=C2\C(=N)N3N=C(C(C)C)SC3=NC2=O)c(C)n1Cc1ccccc1	-4.9	i	20*	-0.19	i	i
Cc1ccc(C2(C)NC(=O)N(CC(=O)Nc3ccccc3C(=O)NC3CCCC3)C2=O)cc1 (stereo not drawn)	-20.9	i	i	-1.33	i	i
O=C1CSC(c2ccccn2)N1c1ccc(Cl)c(Cl)c1 (stereo not drawn)	-9.0	-7.61*	i	0.12	i	i
CCOc1cc(/C=C2\N=C(SCC)SC2=O)cc([N+](=O)[O-])c1OC(C)=O	-22.1	i	i	0.86	8*	i
CCOc1cc(C)c(Cl)cc1S(=O)(=O)NCc1ccc2c(c1)OCO2	-4.9	i	i	-6.56*	i	i
